The source of these data is ChEMBL document CHEMBL1142711 (J Med Chem, 2005).

SMILES strings stand for the structures.

Test [1] concerns the target T1, Mu-type opioid receptor (Rattus norvegicus, UniProt P33535). The test is described as follows: Inhibition of [3H]diprenorphine binding to rat Opioid receptor mu 1 expressed in C6 cells. In kind it is cell-based. The essentials:
(§1)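 Competition binding with [3H]diprenorphine on rat MOR or DOR expressed in C6 cells and human KOR in CHO cells. Mean of three experiments, each in duplicate.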

Test [2] has as its target T2, Kappa-type opioid receptor (Homo sapiens, UniProt P41145). In words: Antagonistic activity against human opioid receptor kappa 1 expressed in CHO cells in [35S]GTP gamma S assay. In kind it is functional, cell-based. In short, it runs like this: (§2)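 Antagonism in [35S]GTPγS binding on membranes: rat MOR/DOR in C6 cells, human KOR in CHO cells. Agonist dose-response curves run with and without test ligand: DAMGO (MOR), SNC80 (DOR), U69593 (KOR). Ke = [antagonist]/(dose-ratio − 1), ± SEM. Three separate experiments.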

The target of test [3] is Mu-type opioid receptor (Rattus norvegicus) (UniProt P33535). The test is described as follows: Stimulation of [35S]-GTP-gamma S binding to Opioid receptor mu 1 expressed in C6 cells. The format is functional, cell-based.
Chain of Mu-type opioid receptor (Rattus norvegicus) (P33535 whole entry): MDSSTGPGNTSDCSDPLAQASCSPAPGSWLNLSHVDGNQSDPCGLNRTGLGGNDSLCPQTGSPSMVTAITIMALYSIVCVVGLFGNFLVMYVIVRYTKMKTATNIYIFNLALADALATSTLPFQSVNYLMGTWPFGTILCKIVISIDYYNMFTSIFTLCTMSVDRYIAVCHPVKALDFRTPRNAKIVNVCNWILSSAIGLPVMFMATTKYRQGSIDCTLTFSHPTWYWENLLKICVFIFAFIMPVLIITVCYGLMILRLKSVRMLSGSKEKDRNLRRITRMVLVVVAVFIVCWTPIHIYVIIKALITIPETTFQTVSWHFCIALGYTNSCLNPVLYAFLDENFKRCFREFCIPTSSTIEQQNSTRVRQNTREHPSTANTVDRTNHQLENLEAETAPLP
A short description of test [4]: Relative binding affinity for rat Opioid receptor mu 1 and human Opioid receptor kappa 1.
Test [5] is described as follows: Relative binding affinity for rat Opioid receptor delta 1 and human Opioid receptor kappa 1.
In test [6] the target is T3, Delta-type opioid receptor (Rattus norvegicus, UniProt P33533). The test is described as follows: Agonist activity against Opioid receptor delta 1 expressed in C6 cells in [35S]-GTP-gamma S assay; No stimulation up to 10000 nM. The format is functional, cell-based.
T3 sequence (P33533 whole entry): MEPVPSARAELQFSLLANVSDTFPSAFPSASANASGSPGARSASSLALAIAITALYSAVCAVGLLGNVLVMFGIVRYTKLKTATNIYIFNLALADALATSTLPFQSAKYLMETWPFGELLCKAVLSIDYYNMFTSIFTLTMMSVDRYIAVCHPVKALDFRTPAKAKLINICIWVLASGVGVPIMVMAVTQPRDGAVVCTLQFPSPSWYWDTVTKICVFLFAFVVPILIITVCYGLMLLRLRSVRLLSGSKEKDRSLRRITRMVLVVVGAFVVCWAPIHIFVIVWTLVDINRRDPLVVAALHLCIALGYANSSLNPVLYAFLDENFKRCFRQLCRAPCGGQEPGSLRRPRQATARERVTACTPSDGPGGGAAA
The target of test [7] is T2, Kappa-type opioid receptor. The test is described as follows: Agonist activity against Opioid receptor kappa 1 expressed in CHO cells in [35S]-GTP-gamma S assay; No stimulation up to 10000 nM. The format is functional, cell-based.
In test [8] the target is T2, Kappa-type opioid receptor. In words: Inhibition of [3H]diprenorphine binding to human opioid receptor kappa 1 expressed in CHO cells. The format is cell-based. The essentials: as §1
Test [9] concerns the target T1, Mu-type opioid receptor. In words: Agonist activity against rat Opioid receptor mu 1 expressed in C6 cells in [35S]-GTP-gamma S binding assay. The format is functional, cell-based.
Test [10] deals with T3, Delta-type opioid receptor. The test is described as follows: Inhibition of [3H]diprenorphine binding to rat Opioid receptor delta 1 expressed in C6 cells. In kind it is cell-based. In short, it runs like this:
as §1

The target of test [11] is Mu-type opioid receptor (Rattus norvegicus) (UniProt P33535). In words: Antagonistic activity against rat opioid receptor mu 1 expressed in C6 cells in [35S]GTP gamma S assay. The format is functional, cell-based. In short, it runs like this:
as §2

The target in test [12] is Delta-type opioid receptor (Rattus norvegicus) (UniProt P33533). The test is described as follows: Antagonistic activity against rat opioid receptor delta 1 expressed in C6 cells in [35S]GTP gamma S assay. The format is functional, cell-based. The essentials: as §2
Chain of Delta-type opioid receptor (Rattus norvegicus) (P33533 whole entry): as above
Test [13] has as its target T1, Mu-type opioid receptor. In words: Agonist activity against Opioid receptor mu 1 expressed in C6 cells in [35S]-GTP-gamma S assay; No stimulation up to 10000 nM. The format is functional, cell-based.
Test [14] concerns Mus musculus. In words: In vivo effective concentration for agonist activity in mouse tail withdrawal assay for antinociception after 24 hr of pre treatment with U-69,593 icv administration (10 nmol). The format is functional, organism-based. The essentials: (§3)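 Mouse warm-water tail withdrawal, water at 50 °C. Agonist U69593 given sc, and its dose-response EC50 (mg/kg) determined. Pretreatment 1, 3, 18, 24 or 48 h before, sc at 10 or 32 mg/kg; or icv 10 nmol at 1, 24, 48 or 168 h before. Vehicle control at −1 h. Fold shift and its significance reported.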

Test [15] relates to Mus musculus. In words: In vivo effective concentration for agonist activity in mouse tail withdrawal assay for antinociception after 24 hr of pre treatment with U-69,593 sc administration (32 mg/kg). The format is functional, organism-based. The essentials:
as §3

Test [16] concerns the target T2, Kappa-type opioid receptor. In words: Stimulation of [35S]-GTP-gamma S binding to Opioid receptor kappa 1 expressed in […] cells. The format is functional, cell-based.
Test [17] deals with Mus musculus. In words: In vivo effective concentration for agonist activity in mouse tail withdrawal assay for antinociception after 1 hr of pre treatment with U-69,593 icv administration (10 nmol). In kind it is functional, organism-based. In short, it runs like this:
as §3

The subject of test [18] is Mus musculus. In words: In vivo effective concentration for agonist activity in mouse tail withdrawal assay for antinociception after 1 hr of pre treatment with U-69,593 sc administration (10 mg/kg). In kind it is functional, organism-based. The essentials: as §3
Test [19] concerns Mus musculus. The test is described as follows: In vivo effective concentration for agonist activity in mouse tail withdrawal assay for antinociception after 3h of pre treatment with U-69,593 sc administration (10 mg/kg). In kind it is functional, organism-based. In short, it runs like this: as §3
Test [20] deals with Mus musculus. In words: In vivo effective concentration for agonist activity in mouse tail withdrawal assay for antinociception after 18 h of pre treatment with U-69,593 sc administration (10 mg/kg). In kind it is functional, organism-based. In short, it runs like this:
as §3

Test [21] has as its system Mus musculus. The test is described as follows: In vivo effective concentration for agonist activity in mouse tail withdrawal assay for antinociception after 24 hr of pre treatment with U-69,593 sc administration (10 mg/kg). In kind it is functional, organism-based. In short, it runs like this: as §3
Test [22] concerns Mus musculus. In words: In vivo effective concentration for agonist activity in mouse tail withdrawal assay for antinociception after 48 hr of pre treatment with U-69,593 icv administration (10 nmol). In kind it is functional, organism-based. In short, it runs like this:
as §3

Test [23] deals with Mus musculus. In words: In vivo effective concentration for agonist activity in mouse tail withdrawal assay for antinociception after 48 hr of pre treatment with U-69,593 sc administration (10 mg/kg). In kind it is functional, organism-based. The essentials:
as §3

For test [24], the system named is Mus musculus. The test is described as follows: In vivo effective concentration for agonist activity in mouse tail withdrawal assay for antinociception after 168h of pre treatment with U-69,593 icv administration (10 nmol). The format is functional, organism-based. In short, it runs like this: as §3
The target in test [25] is T2, Kappa-type opioid receptor. The test is described as follows: Agonist activity against human Opioid receptor kappa 1 expressed in CHO cells in [35S]-GTP-gamma S binding assay. In kind it is functional, cell-based.

T1 sequence (P33535 whole entry): as the sequence (P33535 whole entry) above
T2 sequence (P41145 whole entry): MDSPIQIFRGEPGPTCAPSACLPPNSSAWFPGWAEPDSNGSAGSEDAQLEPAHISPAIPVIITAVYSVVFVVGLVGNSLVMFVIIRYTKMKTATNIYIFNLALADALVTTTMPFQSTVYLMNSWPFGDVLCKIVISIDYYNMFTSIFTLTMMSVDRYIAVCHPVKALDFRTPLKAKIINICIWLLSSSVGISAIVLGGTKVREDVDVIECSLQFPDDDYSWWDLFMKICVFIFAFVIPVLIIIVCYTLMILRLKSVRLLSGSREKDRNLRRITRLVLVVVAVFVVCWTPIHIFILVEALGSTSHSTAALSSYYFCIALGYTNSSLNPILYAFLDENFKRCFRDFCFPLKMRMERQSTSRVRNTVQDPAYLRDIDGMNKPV

On to `CN1CC[C@]23c4c5ccc(O)c4O[C@H]2c2[nH]c4c(c2C[C@@]3(O)[C@H]1C5)C[C@@]1(O)[C@H]2Cc3ccc(O)c5c3[C@@]1(CCN2C)[C@H]4O5`, for which the Ki at Mu-type opioid receptor [1] was 0.0636 µM; in test [8], 0.0077 µM; in test [10] it was 0.0982 µM. This compound also had a Ke in test [2] of 27 nM. The compound also had a Stimulation in [3] of 66%. For the same compound, the Ratio in test [4] turned out to be 8; in test [5], 13. For the same compound, the results for the EC50 result (in test [6]; in [7]; on Mu-type opioid receptor [9]) were “Not Active”, “Not Active” and 1.39 µM, respectively.
In test [2], `C[C@H]1c2c(c3c(n2Cc2ccccc2)[C@@H]2Oc4c(O)ccc5c4[C@@]24CCN(C)[C@H](C5)[C@]4(O)C3)CC2(O)[C@H]3Cc4ccc(O)c(O)c4[C@@]12CCN3C` (stereo partly specified) showed a Ke of 311 nM. The same compound yielded a Stimulation in [3] of 54%. For the same compound, the results for the Ratio in [4] and in test [5] were 0.3 and 8, respectively.
With `Oc1ccc2c3c1O[C@H]1c4[nH]c5c(c4C[C@@]4(O)[C@@H](C2)N(CC2CC2)CC[C@]314)C[C@@]1(O)[C@H]2Cc3ccc(O)c4c3[C@@]1(CCN2CC1CC1)[C@H]5O4` [NORBINALTORPHIMINE], the values for the Ke in [11], in test [12] and in test [2] were 2.38 nM, 5.17 nM and 0.11 nM, respectively. The EC50 result was “Not Active” on Mu-type opioid receptor [13]; “Not Active” in [6]; “Not Active” in test [7]; 31.8 mg/kg in the test with Mus musculus [14]; 22.7 mg/kg with Mus musculus [15]. In test [10], this compound registered an inhibition constant Ki of 0.0058 µM.
Consider `Oc1ccc2c3c1O[C@H]1c4c(c5c(n4Cc4ccccc4)[C@@H]4Oc6c(O)ccc7c6[C@@]46CCN(CC4CC4)[C@H](C7)[C@]6(O)C5)C[C@@]4(O)[C@@H](C2)N(CC2CC2)CC[C@]314`, for which the Ki at Mu-type opioid receptor [1] stood at 0.01 µM; in test [8], 0.0007 µM; in test [10], 0.0086 µM. The values for the Ke in [11], in [12] and in test [2] were 25.5 nM, 13.3 nM and 0.26 nM, respectively. Also, the values for the Stimulation in [3] and in [16] were 38% and 29%, respectively. For the same compound, the Ratio was found to be 14 in test [4] and 12 in [5]. The EC50 result was “Not Active” in test [6]; 49.1 mh/kg with Mus musculus [17]; 2 mg/kg in the test with Mus musculus [18]; 2.1 mg/kg in the test on Mus musculus [19]; 9 mg/kg in the test on Mus musculus [20]; 26.3 mh/kg in the test on Mus musculus [14]. For the same compound, the EC50 with Mus musculus [21] is 4.4 mg/kg; in the test with Mus musculus [15] it was 5.7 mh/kg; in the test with Mus musculus [22], 74.2 mh/kg; in the test with Mus musculus [23], 9.9 mh/kg; in the test on Mus musculus [24], 37 mh/kg; on Mu-type opioid receptor [9], 0.187 µM. In test [25], this compound displayed an EC50 of 1.91 µM.
